How the values were obtained:
SARS-CoV-2 nsp14 = SARS-CoV-2 nsp14 (Severe acute respiratory syndrome coronavirus 2, UniProt P0DTD1); assay: Radiometric nsp14 MTase activity assay; format: biochemical
[1] = biological target: nsp14 (amino acids 1-527) (Severe acute respiratory syndrome coronavirus 2, UniProt P0DTD1); assay: Surface plasmon resonance binding to biotinylated nsp14; design: species or system SARS-CoV-2
Outline: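 SPR used N-terminally biotinylated nsp14 (aa 1–527) coupled on a CM5 chip, with C-terminally biotinylated SETD3 (aa 1–605) as control. Test compounds were injected at five concentrations (0.6–50 µM, or 0.06–5 µM for some) at 50 µL/min. Running buffer was HBS-EP Plus (10 mM HEPES pH 7.4, 150 mM NaCl, 2 mM EDTA, 0.005% Tween-20) with 0.5% DMSO. Contact time was 60 s and dissociation 120 s, with blank-buffer and DMSO (0.4–0.6%) corrections.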

Structure (SMILES): Nc1ncnc2c1ncn2[C@@H]1O[C@H](CSCC[C@H](N)C(=O)O)[C@@H](O)[C@H]1O [SAH, S-Adenosylhomocysteine]
- IC50 (SARS-CoV-2 nsp14): 0.13 ± 0.03 µM
- Kd [1]: 0.14 µM

— paper PMC8458670 (Slas Discovery, 2022)
